Compound activity: PubChem BioAssay, several laboratories
Sampled rows, rich in hits. Any-hit rate of the full collection: about 2.6%.
SENP7 block: blocks the human protease SENP7; recombinant SENP7, Z-RLRGG-aminoluciferin luminescence, 40 min; AID 434973; inhibition, % at 5 µM; Q9BQF6; 330,000 compounds, 1.5% hits;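 active means inhibition above about 50% at the single test dose, limit read from the data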;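 further: plate controls were DMSO with enzyme for no effect and no enzyme buffer wells for full effect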
SENP6 inh: blocks the human protease SENP6; 330,000 compounds, 1.8% hits; inhibition, % at 10 µM; Recombinant SENP6 catalytic domain, aminoluciferin luminescence;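 active means inhibition above about 50% at the single tested dose, limit read from the data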;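 further: plate controls were DMSO wells with enzyme for no effect and DMSO wells lacking enzyme for full effect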
Target sequence (Q9GZR1 628-1112 limits assumed): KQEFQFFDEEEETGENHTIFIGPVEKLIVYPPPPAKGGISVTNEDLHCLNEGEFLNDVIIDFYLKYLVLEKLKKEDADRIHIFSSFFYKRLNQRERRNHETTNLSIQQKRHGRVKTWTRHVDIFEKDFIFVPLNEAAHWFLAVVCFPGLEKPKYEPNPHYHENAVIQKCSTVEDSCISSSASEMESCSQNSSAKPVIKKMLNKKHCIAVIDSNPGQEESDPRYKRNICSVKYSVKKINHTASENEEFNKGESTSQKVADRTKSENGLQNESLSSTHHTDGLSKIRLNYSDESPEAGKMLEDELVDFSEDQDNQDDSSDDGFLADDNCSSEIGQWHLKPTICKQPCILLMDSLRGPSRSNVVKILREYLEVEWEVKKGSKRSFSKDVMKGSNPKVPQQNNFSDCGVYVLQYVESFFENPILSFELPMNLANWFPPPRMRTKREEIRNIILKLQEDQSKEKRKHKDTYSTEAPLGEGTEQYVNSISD
SENP8 block-1: blocks the human protease SENP8; purified SENP8, Z-RLRGG-aminoluciferin cleavage, luminescence; AID 2540; 330,000 compounds, 1.2% hits; inhibition, % at 10 µM; Q96LD8; in the data active means inhibition above about 50%
SENP8 block-2: SENP8 (human) protease inhibition | 360,000 compounds, 0.64% hits | recombinant SENP8, Nedd8 substrate fluorescence | inhibition, % at 20 µM; in the data active means inhibition mostly above about 40%, no sharp cut-off; inactive means mostly below about 27%
Platelet DG rel: platelet dense granule release activity; human platelet-rich plasma, SFLLRN dense granule ATP release, luminescence; inhibition, %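 (compounds screened at 7.5 µM in platelet-rich plasma)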; 300,000 compounds, 0.22% hits;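 active means mean replicate score, as percent of positive control, at or above 50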
SENP1 FRET inh: blocks the human SENP1 SUMO protease catalytic domain | 360,000 compounds, 0.21% hits | recombinant SENP1 catalytic domain, CyPet-SUMO1-YPet FRET cleavage | inhibition, % at 10 µM;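 active means inhibition at least 30% at 10 µM, raw YFP signal under a set limit, fluorescence ratio 0.5 to 1.5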;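 further: 0% = enzyme with DMSO and 100% = no enzyme wells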
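Test system: human SENP1 catalytic domain; medium: Tris pH 8 buffer plus EDTA, NaCl, BME, BSA, NP40, catalase; incubation: 50 min reaction at room temperature; technique: FRET, CFP and YFP emission; controls: no-enzyme low control and enzyme-plus-DMSO high control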
SENP8 conf-1: confirmation of human SENP8 protease inhibitors; 6,200 compounds, 40% hits; shares compounds with SENP7 block; inhibition, % at 12.5 µM; Recombinant SENP8, Z-RLRGG-aminoluciferin luminescence, 60 min;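 active means mean inhibition across replicates above about 50%, limit read from the data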
SENP6 conf: confirmation of human SENP6 protease inhibitors; inhibition, % at 12.5 µM; shares compounds with SENP7 block; recombinant SENP6, Z-RLRGG-aminoluciferin luminescence; AID 488915; 6,200 compounds, 58% hits
SENP7 confirm: confirmation of human SENP7 protease inhibitors; shares compounds with SENP7 block; recombinant SENP7, Z-RLRGG-aminoluciferin luminescence, 40 min; inhibition, % at 12.5 µM; 6,200 compounds, 69% hits; AID 488917
Casp3 select: inhibits human caspase-3 in SENP selectivity test | shares compounds with SENP7 block | purified caspase-3, Z-DEVD-aminoluciferin luminescence, 60 min | inhibition, % at 12.5 µM | 6,200 compounds, 60% hits;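 active means mean inhibition above about 50%, limit read from the data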;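 further: plate controls were enzyme with DMSO for no effect and wells without caspase-3 for full effect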
Target sequence (P42574 28-227 limits assumed): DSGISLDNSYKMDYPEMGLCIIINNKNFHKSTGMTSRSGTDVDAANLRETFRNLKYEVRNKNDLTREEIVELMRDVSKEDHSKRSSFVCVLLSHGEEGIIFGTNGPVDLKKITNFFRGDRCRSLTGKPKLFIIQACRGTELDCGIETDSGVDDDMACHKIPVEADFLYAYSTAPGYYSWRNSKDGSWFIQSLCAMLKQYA
Luc interf: counter-screen for SENP inhibitors: luminescence interference; AID 488919; inhibition, % at 12.5 µM; Pre-incubated SENP8/Z-RLRGG-aminoluciferin, luciferase luminescence interference; 6,200 compounds, 39% hits; shares compounds with SENP7 block;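 active means mean inhibition above about 50% when retested at one dose, limit read from the data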;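 further: plate controls were DMSO wells with completed reaction for no effect and substrate without enzyme for full effect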
SENP8 conf-2: confirmation of human SENP8 protease inhibitors | shares compounds with SENP8 block-2 | purified SENP8, Nedd8-AMC/pro-Nedd8 cleavage fluorescence, 30 min | inhibition, % at 25 µM | 1,400 compounds, 15% hits | AID 624319; in the data active means inhibition mostly above about 39%, no sharp cut-off; inactive means mostly below about 34%
SENP1 conf: SENP1 (human) inhibition, single concentration confirmation | inhibition, % at 10 µM | shares compounds with SENP1 FRET inh | 520 compounds, 34% hits | recombinant SENP1, CyPet-SUMO1-YPet FRET cleavage; in the data active means inhibition mostly above about 35%, no sharp cut-off; inactive means mostly below about 32%;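 further: 0% = enzyme with DMSO and 100% = no enzyme control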
SENP1 kin conf: confirmation of human SENP1 SUMO protease inhibitors, kinetic; shares compounds with SENP1 FRET inh; recombinant SENP1, CyPet-SUMO1-YPet FRET kinetic cleavage; inhibition, % at 10 µM; 520 compounds, 26% hits; AID 651690; in the data active means inhibition mostly above about 32%, no sharp cut-off; inactive means mostly below about 29%;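 further: 0% = DMSO with enzyme and 100% = no enzyme substrate only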
Numbers without * were called inactive; i = inactive; · = no result given.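 How the source made its calls, unless noted: active means mean inhibition above about 50% in the one-dose retest (limit read from the data); inactive means the rest.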

SMILES	SENP7 block	SENP6 inh	SENP8 block-1	SENP8 block-2	Platelet DG rel	SENP1 FRET inh	SENP8 conf-2	others
Cc1cc(C)c(OCC(=O)N(C)CC(=O)Nc2ccc(N3CCOCC3)cc2)c(C)c1	8	1	10	3	-13	0	·
COc1ccc(C(=O)c2sc(Nc3ccccc3)c(C(=O)Nc3ccc(OC)c(OC)c3)c2N)cc1	2	2	-3	50*	0	-18	11
COc1cc(/C=C2/SC(=S)N(C)C2=O)ccc1OC(=O)c1ccco1	66*	5	28	34	2	34*	·	SENP8 conf-1=8;SENP6 conf=7;SENP7 confirm=3;Casp3 select=16;Luc interf=28;SENP1 conf=32;SENP1 kin conf=27
O=C1c2ccccc2C(=O)C1C1=Nc2ccccc2NC(c2ccccc2)C1 (stereo not given)	-4	8	0	·	33	·	·
CCN1CCC(NC(=O)c2cc(OC)c(OC)cc2OC)CC1	-4	-18	-7	3	-12	3	·
CC(=O)Oc1ccc(/C=C/c2nc3ccccc3c(=O)o2)cc1	99*	96*	95*	-134	83*	52*	·	SENP8 conf-1=74*;SENP6 conf=79*;SENP7 confirm=55*;Casp3 select=68*;Luc interf=50;SENP1 conf=-33;SENP1 kin conf=-22
c1ccc(NC2=Nc3cccc4cccc2c34)cc1	8	-36	-8	8	13	74*	·	SENP1 conf=43*;SENP1 kin conf=25
Cc1ccc(S(=O)(=O)N2CCN(C(=O)c3ccc(Cl)nc3)CC2)cc1	11	3	-1	7	-4	1	·
O=C(OCc1ccc(Cl)c(Cl)c1)c1cccnc1Cl	3	37	7	12	-2	-1	·
CCCn1nc([N+](=O)[O-])c(C(C#N)c2nc3ccccc3o2)c(Cl)c1=O (stereo not given)	-6	8	6	43*	-10	2	32
CCN(CC(=O)NCc1cccs1)C(=O)/C=C/c1cccc(OC)c1OC	-6	-2	6	-228	-8	1	·
CC(C)c1ccc(NC(=S)Nc2cccc3ccccc23)cc1	8	43	33	-396	12	-34	·
COc1cc(/C=C2/C(=O)N(c3ccc(C)c(C)c3)N=C2C)cc([N+](=O)[O-])c1O	3	4	-5	20	-8	1	·
COc1ccc2c(-c3ccccc3)cc(SCC(N)=O)nc2c1	-1	-9	-2	-120	1	30*	·	SENP1 conf=14;SENP1 kin conf=17
CCN(CC)C(=O)/C=C/c1ccccc1	6	0	-9	3	·	1	·
COc1ccc(C(=O)NNC(=O)C(=O)Nc2ccc(C)cc2)cc1	-8	-20	-10	16	1	1	·
Cc1ccc(S(=O)(=O)CCSc2nc(C)cc(C(F)(F)F)c2C#N)cc1	10	-2	6	-21	-1	72*	·	SENP1 conf=22;SENP1 kin conf=16
CCOc1ccc(NC(=O)C2CCN(S(=O)(=O)c3c(C)noc3C)CC2)cc1	2	-6	5	4	8	-1	·
c1coc(-c2nnc(-c3ccco3)nn2)c1	11	73*	55*	87*	1	26	70*
CC1CC(C)CN(CCCNC(=O)c2cc3c(s2)-c2ccccc2OC3)C1 (stereo not given)	-2	-6	-7	-434	1	-9	·
O=C(OCc1ccc(O)cc1)c1c(-c2ccsc2)oc2ccc(N3CCOCC3)cc12	-2	-10	1	-146	-5	36*	·	SENP1 conf=19;SENP1 kin conf=21
O=C(O)CCC(=O)N1CN2CN(C(=O)CCC(=O)O)CC([N+](=O)[O-])(C2)C1	3	-15	-2	19	4	3	·
Cc1ccc(S(=O)(=O)NCC2CCCO2)cc1[N+](=O)[O-] (stereo not given)	-11	0	-14	45*	-5	1	7
Nc1ccccc1C#Cc1ccc([N+](=O)[O-])cc1	47	62*	42	31	-6	33*	·	SENP8 conf-1=46;SENP6 conf=46;SENP7 confirm=81*;Casp3 select=39;Luc interf=22;SENP1 conf=18;SENP1 kin conf=17
CC(=O)Oc1ccc(C(=O)Cc2ccc3ccccc3n2)c(O)c1C	74*	-7	1	33	9	49*	·	SENP8 conf-1=-24;SENP6 conf=-14;SENP7 confirm=-4;Casp3 select=-1;Luc interf=-4;SENP1 conf=25;SENP1 kin conf=19
SMILES	SENP7 block	SENP6 inh	SENP8 block-1	SENP8 block-2	Platelet DG rel	SENP1 FRET inh	SENP8 conf-2	others
CSc1ccccc1NC(=S)Nc1cc(C)cc(C)c1	-9	-18	-8	15	-1	2	·
CCC(C)[C@H](NS(=O)(=O)c1ccc(C)cc1)C(=O)N1CCC(C(=O)N2CCC(C(=O)OC)CC2)CC1 (stereo not given in full)	6	13	-3	46*	18	2	3
O=C(N/N=C/c1ccc(N2CCOCC2)s1)c1ccc(O)cc1	·	·	·	i	·	-74	·
CCOc1ccc(Nc2nc(N)c([N+](=O)[O-])c(N3CCN(C)CC3)n2)cc1	-5	-21	-5	47*	0	2	12
O=C(Nc1ccc(S(=O)(=O)N2CCOCC2)cc1)c1ccc([N+](=O)[O-])cc1Cl	-1	-6	0	12	0	1	·
CCOC(=O)c1ccc(NCn2c(=O)oc3ccccc32)cc1	-4	-10	-11	9	-3	54*	·	SENP1 conf=19;SENP1 kin conf=14
CCN1C(=O)c2cccc3c(NC(=O)C4CCCCC4)ccc1c23	72*	-6	0	11	8	40*	·	SENP8 conf-1=-8;SENP6 conf=-2;SENP7 confirm=-5;Casp3 select=-5;Luc interf=-6;SENP1 conf=20;SENP1 kin conf=30*
O=C1CCCCC(=O)[C@H](O)C[C@H](c2ccccc2)O1	·	·	·	9	·	0	·
